In ChEMBL document CHEMBL1126796, “2-(Alkylamino)nicotinic acid and analogs. Potent angiotensin II antagonists” (J Med Chem, 1993):
One block for each molecule: values may come before it.

Columns and labels:
[1] = biological target: T1, Type-1 angiotensin II receptor A (Rattus norvegicus, UniProt P25095); assay: Binding affinity against angiotensin II receptor from rat liver
T1 sequence (P25095 whole entry): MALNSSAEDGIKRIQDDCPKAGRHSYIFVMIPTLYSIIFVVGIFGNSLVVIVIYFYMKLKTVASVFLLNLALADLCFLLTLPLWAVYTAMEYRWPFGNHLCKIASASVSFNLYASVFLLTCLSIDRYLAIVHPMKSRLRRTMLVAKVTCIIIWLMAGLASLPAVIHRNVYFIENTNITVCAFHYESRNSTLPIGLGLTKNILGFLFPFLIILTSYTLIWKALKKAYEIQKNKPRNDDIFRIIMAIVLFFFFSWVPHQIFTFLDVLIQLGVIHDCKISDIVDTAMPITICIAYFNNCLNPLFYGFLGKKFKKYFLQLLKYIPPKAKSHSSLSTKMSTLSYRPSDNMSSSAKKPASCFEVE
How it was run: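 Rat liver membranes were incubated with [125I]-saralasin to measure angiotensin II type 1 receptor binding. Nonspecific binding was defined with 1 µM angiotensin.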

Rattus norvegicus [2] = assay: % decrease in blood pressure after 4 hours at a dose of 30 mg/kg in male rats by using Renal artery hypertensive model; type: functional
How it was run: (§1)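 Male Sprague-Dawley rats (300-350 g) were made hypertensive by renal artery ligation and used on day 6 or 7 after ligation. Arterial pressure was measured from an indwelling femoral artery catheter, with blood pressure and heart rate recorded on line. Read-out is % decrease in blood pressure at 4 h, ±SEM, with number of rats.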

Rattus norvegicus [3] = assay: % decrease in blood pressure after 24 hours at a dose of 1 mg/kg in male rats by using Furosemide-treated spontaneous hypertensive model; type: functional
How it was run: (§2)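 Male SHR, 20-24 weeks old, pretreated with furosemide 10 mg/kg sc at 22 and 4 h before the experiment; compound dosed orally. Arterial pressure was recorded from an indwelling femoral artery catheter with on-line blood pressure and heart rate analysis. Read-out is % fall in blood pressure at 4 h and at 24 h, ±SEM, with number of rats.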

Rattus norvegicus [4] = assay: % decrease in blood pressure after 4 hours at a dose of 1 mg/kg in male rats by using Furosemide-treated spontaneous hypertensive model; type: functional; how it was run: as §2
[5] = Plasma clearance after intravenous dose of 3 mg/kg; type: ADME, organism-based; design: dose 3 mg/kg, route intravenous; details: read-out: Clp
How it was run: (§3)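 Male Sprague-Dawley-derived rats received a slow iv bolus into the jugular vein of the compound in normal saline (1 mL/kg). Tail-vein heparinized blood was drawn from 0.1 to 24 h and assayed by reverse-phase HPLC after liquid-liquid extraction. Total plasma clearance was calculated as dose divided by AUC and reported as mean (SEM).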

[6] = Volume of distribution of central compartment (= dose+ plasma concentration at time zero) after intravenous dose of 0.3 mg/kg; type: ADME, organism-based; design: dose 0.3 mg/kg, route intravenous; details: read-out: VI
How it was run: (§4)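 Jugular-vein slow iv bolus (normal saline, 1 mL/kg) in male Sprague-Dawley-derived rats. Plasma was sampled via the tail vein at 0.1–24 h and measured by reverse-phase HPLC after liquid-liquid extraction. Central volume was taken as dose divided by plasma concentration at time zero. Terminal-phase volume was derived from clearance and the plasma elimination rate constant.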

[7] = Tmax value after oral dose of 3 mg/kg; type: ADME, organism-based; design: dose 3 mg/kg, route oral; details: in vivo
How it was run: (§5)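 Male Sprague-Dawley-derived rats. Compound was given in normal saline at 1 mL/kg, either as a slow iv bolus into the jugular vein or orally by gavage. Plasma underwent liquid-liquid extraction and reverse-phase HPLC. Terminal elimination half-life and time of observed peak concentration were taken from the profiles.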

Rattus norvegicus [8] = assay: % decrease in blood pressure after 4 hours in male rats at a dose of 0.03 mg/kg by using Renal artery hypertensive model; type: functional; how it was run: as §1
[9] = Half-life period of compound after intravenous dose of 3 mg/kg; type: ADME, organism-based; design: dose 3 mg/kg, route intravenous; details: in vivo; how it was run: as §5
[10] = Cmax value after oral dose of 3 mg/kg; type: ADME, organism-based; design: dose 3 mg/kg, route oral; details: in vivo
How it was run: (§6)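 Male Sprague-Dawley-derived rats were dosed with compound in normal saline (1 mL/kg), by gavage or as a slow IV bolus into the jugular vein. Heparinized tail-vein blood was taken at 0.25-24 h, extracted liquid-liquid and assayed by reverse-phase HPLC. Cmax is the observed peak concentration and AUC is mean (SEM). F compares oral with IV AUC, corrected for dose and assuming dose proportionality.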

[11] = Half-life period of compound after intravenous dose of 0.3 mg/kg; type: ADME, organism-based; design: dose 0.3 mg/kg, route intravenous; details: in vivo; how it was run: as §5
[12] = Cmax value after oral dose of 0.1 mg//kg; type: ADME, organism-based; design: dose 0.1 mg//kg, route oral; details: in vivo; how it was run: as §6
[13] = Area under curve after oral dose of 0.3 mg/kg; type: ADME, organism-based; design: dose 0.3 mg/kg, route oral; details: in vivo; how it was run: as §6
[14] = Volume of distribution of the terminal phase (= CLp+ plasma elimination rate constant) after intravenous dose of 3 mg/kg; type: ADME, organism-based; design: dose 3 mg/kg, route intravenous; details: read-out: Vbeta; how it was run: as §4
[15] = Tmax value after oral dose of 1 mg/kg; type: ADME, organism-based; design: dose 1 mg/kg, route oral; details: in vivo; how it was run: as §5
[16] = Volume of distribution of the terminal phase (= CLp+ plasma elimination rate constant) after intravenous dose of 1 mg/kg; type: ADME, organism-based; design: dose 1 mg/kg, route intravenous; details: read-out: Vbeta; how it was run: as §4
[17] = Cmax value after oral dose of 1 mg/kg; type: ADME, organism-based; design: dose 1 mg/kg, route oral; details: in vivo; how it was run: as §6
[18] = Bioavailability after oral dose of 1 mg/kg; type: ADME, organism-based; details: eutheria, in vivo; how it was run: as §6
Rattus norvegicus [19] = assay: % decrease in blood pressure after 24 hours at a dose of 0.1 mg/kg in male rats by using Furosemide-treated spontaneous hypertensive model; type: functional; how it was run: as §2
Rattus norvegicus [20] = assay: % decrease in blood pressure after 4 hours at a dose of 0.1 mg/kg in male rats by using Furosemide-treated spontaneous hypertensive model; type: functional; how it was run: as §2
[21] = Bioavailability after oral dose of 3 mg/kg; type: ADME, organism-based; details: eutheria, in vivo; how it was run: as §6
[22] = Half-life period of compound after intravenous dose of 1 mg/kg; type: ADME, organism-based; design: dose 1 mg/kg, route intravenous; details: in vivo; how it was run: as §5
[23] = Area under curve after oral dose of 0.1 mg//kg; type: ADME; how it was run: as §6
[24] = Half-life period after oral dose of 0.1 mg//kg; type: ADME, organism-based; details: in vivo; how it was run: as §6
[25] = Bioavailability after oral dose of 0.1 mg//kg; type: ADME, organism-based; details: eutheria, in vivo; how it was run: as §6
Rattus norvegicus [26] = assay: % decrease in blood pressure after 4 hours in male rats at a dose of 0.01 mg/kg by using Renal artery hypertensive model; type: functional; how it was run: as §1
Rattus norvegicus [27] = assay: % decrease in blood pressure after 4 hours at a dose of 1 mg/kg in male rats by using Renal artery hypertensive model; type: functional; how it was run: as §1
[28] = Bioavailability after oral dose of 0.3 mg/kg; type: ADME, organism-based; details: eutheria, in vivo; how it was run: as §6
[29] = Half-life period after oral dose of 3 mg/kg; type: ADME, organism-based; design: dose 3 mg/kg, route oral; details: in vivo; how it was run: as §6
[30] = Half-life period after oral dose of 1 mg/kg; type: ADME, organism-based; design: dose 1 mg/kg, route oral; details: in vivo; how it was run: as §6
[31] = Area under curve after oral dose of 3 mg/kg; type: ADME, organism-based; design: dose 3 mg/kg, route oral; details: in vivo; how it was run: as §6
[32] = Plasma clearance after intravenous dose of 1 mg/kg; type: ADME, organism-based; design: dose 1 mg/kg, route intravenous; details: read-out: Clp; how it was run: as §3
[33] = Area under curve after oral dose of 1 mg/kg; type: ADME, organism-based; design: dose 1 mg/kg, route oral; details: in vivo; how it was run: as §6
[34] = Volume of distribution of central compartment (= dose+ plasma concentration at time zero) after intravenous dose of 3 mg/kg; type: ADME, organism-based; design: dose 3 mg/kg, route intravenous; details: read-out: VI; how it was run: as §4
[35] = Cmax value after oral dose of 0.3 mg/kg; type: ADME, organism-based; design: dose 0.3 mg/kg, route oral; details: in vivo; how it was run: as §6
[36] = Half-life period after oral dose of 0.3 mg/kg; type: ADME, organism-based; design: dose 0.3 mg/kg, route oral; details: in vivo; how it was run: as §6
[37] = Tmax value after oral dose of 0.3 mg/kg; type: ADME, organism-based; design: dose 0.3 mg/kg, route oral; details: in vivo; how it was run: as §5
[38] = Volume of distribution of the terminal phase (= CLp+ plasma elimination rate constant) after intravenous dose of 0.3 mg/kg; type: ADME, organism-based; design: dose 0.3 mg/kg, route intravenous; details: read-out: Vbeta; how it was run: as §4
[39] = Tmax value after oral dose of 0.1 mg//kg; type: ADME, organism-based; details: in vivo; how it was run: as §5
Rattus norvegicus [40] = assay: % decrease in blood pressure after 4 hours in male rats at a dose of 0.3 mg/kg by using Renal artery hypertensive model; type: functional; how it was run: as §1
[41] = Volume of distribution of central compartment (= dose+ plasma concentration at time zero) after intravenous dose of 1 mg/kg; type: ADME, organism-based; design: dose 1 mg/kg, route intravenous; details: read-out: VI; how it was run: as §4
[42] = Plasma clearance after intravenous dose of 0.3 mg/kg; type: ADME, organism-based; design: dose 0.3 mg/kg, route intravenous; details: read-out: Clp; how it was run: as §3

Ki [1]: 15.3 nM
Structure (SMILES): CCCCN(Cc1ccc(-c2ccccc2-c2nn[nH]n2)cc1)c1nc(C)ncc1C(=O)O.Cl
Decrease in blood pressure (Rattus norvegicus [2]): 11%

Structure (SMILES): CCCN(Cc1ccc(-c2ccccc2-c2nn[nH]n2)cc1)c1ncc(F)cc1C(=O)O
Decrease in blood pressure (Rattus norvegicus [3]): 22% | Decrease in blood pressure (Rattus norvegicus [4]): 6%

clearance [5]: 0.07 mL/min | Vd [6]: 0.04 L/kg | Tmax [7]: 54 min | half-life [9]: 396 min | Cmax [10]: 9600 ng/mL | half-life [11]: 570 min | Cmax [12]: 490 ng/mL | AUC [13]: 24.44 µg/h/mL | Vd [14]: 0.12 L/kg | Tmax [15]: 54 min | Vd [16]: 0.13 L/kg | Cmax [17]: 2770 ng/mL | bioavailability [18]: 34.9% | bioavailability [21]: 36.3% | half-life [22]: 426 min | AUC [23]: 8.21 µg/h/mL | half-life [24]: ≤ 720 min | Ki [1]: 0.61 nM | bioavailability [25]: 97.9% | bioavailability [28]: 97.2% | half-life [29]: 342 min | half-life [30]: 414 min | AUC [31]: 90.15 µg/h/mL | clearance [32]: 0.07 mL/min | AUC [33]: 28.87 µg/h/mL | Vd [34]: 0.04 L/kg | Cmax [35]: 1350 ng/mL | half-life [36]: > 720 min | Tmax [37]: 1.4 h | Vd [38]: 0.17 L/kg | Tmax [39]: 1.3 h | Vd [41]: 0.04 L/kg | clearance [42]: 0.07 mL/min
Structure (SMILES): CCCN(Cc1ccc(-c2ccccc2-c2nnn[nH]2)cc1)c1ncccc1C(=O)O
Decrease in blood pressure (Rattus norvegicus [3]): 46% | Decrease in blood pressure (Rattus norvegicus [8]): 10% | Decrease in blood pressure (Rattus norvegicus [19]): 36% | Decrease in blood pressure (Rattus norvegicus [20]): 23% | Decrease in blood pressure (Rattus norvegicus [26]): 22% | Decrease in blood pressure (Rattus norvegicus [27]): 40% | Decrease in blood pressure (Rattus norvegicus [4]): 32% | Decrease in blood pressure (Rattus norvegicus [40]): 36%
